Source: ChEMBL document CHEMBL1128238, “Synthesis and structure-activity relationships of dequalinium analogues as K+ channel blockers. Investigations on the role of the charged heterocycle” (J Med Chem, 1995)

How the values were obtained:
[1] = organism: Rattus norvegicus; assay: Ability to inhibit after-hyperpolarization (AHP) in cultured rat sympathetic neurons. (number of neurons tested, n=3).; assay type: functional; conditions: Sympathetic neuron
Procedure, shortened: (§1)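 SK(Ca) block judged from inhibition of the after-hyperpolarization in cultured rat sympathetic neurones. Each compound was tested at two to four concentrations on at least three cells. Test concentrations above 10–30 μM were generally avoided. The time course of block onset was also noted.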

[2] = organism: Rattus norvegicus; assay: Ratio of the concentrations of the test compound and dequalinium that cause 50% inhibition, as determined in the same experiment was reported. (number of neurons tested, n=3).; assay type: functional
Procedure, shortened: (§2)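 AHP inhibition recorded in cultured rat sympathetic neurones. Each compound was applied at two to four concentrations on at least three cells, generally not above 10–30 μM.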

[3] = organism: Rattus norvegicus; assay: Ratio of the concentrations of the test compound and dequalinium that cause 50% inhibition, as determined in the same experiment was reported. (number of neurons tested, n=5).; assay type: functional; procedure, shortened: as §2
[4] = organism: Rattus norvegicus; assay: Ability to inhibit after-hyperpolarization (AHP) in cultured rat sympathetic neurons. (number of neurons tested, n=5).; assay type: functional; conditions: Sympathetic neuron; procedure, shortened: as §1
[5] = organism: Rattus norvegicus; assay: Ability to inhibit after-hyperpolarization (AHP) in cultured rat sympathetic neurons. (number of neurons tested, n=4).; assay type: functional; conditions: Sympathetic neuron; procedure, shortened: as §1
[6] = organism: Rattus norvegicus; assay: Ratio of the concentrations of the test compound and dequalinium that cause 50% inhibition, as determined in the same experiment was reported. (number of neurons tested, n=4).; assay type: functional; procedure, shortened: as §2
[7] = organism: Rattus norvegicus; assay: Ability to inhibit after-hyperpolarization (AHP) in cultured rat sympathetic neurons. (number of neurons tested, n=7).; assay type: functional; conditions: Sympathetic neuron
Procedure, shortened: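 SK(Ca) block measured as inhibition of the after-hyperpolarization in cultured rat sympathetic neurones. Each compound was tested at two to four concentrations on at least three cells, generally not above 10–30 μM. Onset of block was also timed. The 50%-inhibitory concentration was determined.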

[8] = organism: Rattus norvegicus; assay: Ratio of the concentrations of the test compound and dequalinium that cause 50% inhibition, as determined in the same experiment was reported. (number of neurons tested, n=7).; assay type: functional
Procedure, shortened: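 AHP inhibition in cultured rat sympathetic neurones, with each compound at two to four concentrations on at least three cells. The equieffective molar ratio is the test compound's 50%-inhibitory concentration divided by that of dequalinium, both determined in the same experiment.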

[9] = organism: Rattus norvegicus; assay: Ability to inhibit after-hyperpolarization (AHP) in cultured rat sympathetic neurons. (number of neurons tested, n=6).; assay type: functional; conditions: Sympathetic neuron; procedure, shortened: as §1
[10] = organism: Rattus norvegicus; assay: Ratio of the concentrations of the test compound and dequalinium that cause 50% inhibition, as determined in the same experiment was reported. (number of neurons tested, n=6).; assay type: functional; procedure, shortened: as §2
[11] = organism: Rattus norvegicus; assay: Ratio of the concentrations of the test compound and dequalinium that cause 50% inhibition, as determined in the same experiment was reported. (number of neurons tested, n=18).; assay type: functional; procedure, shortened: as §2
[12] = organism: Rattus norvegicus; assay: Ability to inhibit after-hyperpolarization (AHP) in cultured rat sympathetic neurons. (number of neurons tested, n=18).; assay type: functional; conditions: Sympathetic neuron; procedure, shortened: as §1
[13] = organism: Rattus norvegicus; assay: cells; conditions: Sympathetic neuron

Nc1ccnc(NCCCCCCCCCCNc2cc(N)ccn2)c1
IC50 [1]: 5.5 µM
EMR [2]: 5

Nc1c2c([n+](CCCCCCCCCC[n+]3c4c(c(N)c5ccccc53)CCCC4)c3ccccc13)CCCC2
EMR [3]: 0.9
IC50 [4]: 1 µM

Cc1n(C)c2ccccc2[n+]1CCCCCCCCCC[n+]1c(C)n(C)c2ccccc21.O.O.[Cl-].[Cl-]
IC50 [5]: > 10 µM
EMR [6]: >10

Nc1cc[n+](CCCC#CC#CCCC[n+]2ccc(N)cc2)cc1.O.O.[Cl-].[Cl-]
EMR [6]: 4.7

C[n+]1cccnc1NCCCCCCCCCCNc1nccc[n+]1C
EMR [3]: >10
IC50 [4]: > 10 µM

Nc1cc[n+](CCCCCCCCCC[n+]2ccc(N)cc2)cc1
IC50 [7]: 35 µM
EMR [8]: 33

O=[N+]([O-])c1cc[n+]([O-])c(NCCCCCCCCCCNc2cc([N+](=O)[O-])cc[n+]2[O-])c1
IC50 [5]: > 30 µM
EMR [6]: >30

CCCCCCCCCC[n+]1c(C)cc(N)c2ccccc21
IC50 [1]: 5.5 µM
EMR [2]: 4.7

Brc1c[n+](CCCCCCCCCC[n+]2cc(Br)c3ccccc3c2)cc2ccccc12
EMR [3]: 7.6
IC50 [4]: 4.7 µM

c1ccc2c[n+](CCCCCCCCCC[n+]3ccc4ccccc4c3)ccc2c1
EMR [3]: 80
IC50 [4]: 25 µM

C[n+]1c(CCCCCCCCCCc2ccc3ccccc3[n+]2C)ccc2ccccc21
IC50 [9]: 72 µM
EMR [10]: 130

C[n+]1c(CCCCCCCCCCCCc2ccc3ccccc3[n+]2C)ccc2ccccc21
IC50 [5]: 21 µM
EMR [6]: 33

[Br-].[Br-].c1ccc2c(c1)ccc[n+]2CCCCCCCCCC[n+]1cccc2ccccc21
EMR [3]: 15
IC50 [4]: 21 µM

CCCC[n+]1c(C)cc(N)c2ccccc21
EMR [2]: 12

COc1cc(CCCCCCCCCCc2cc(OC)c3ccccc3[n+]2C)[n+](C)c2ccccc12
IC50 [1]: 9.5 µM
EMR [2]: 27

Cc1cc(N)c2ccccc2[n+]1CCCC#CC#CCCC[n+]1c(C)cc(N)c2ccccc21
IC50 [1]: 1.6 µM
EMR [2]: 2.4

c1ccc2c(NCCCCCCCCCCNc3c4ccccc4nc4ccccc34)c3ccccc3nc2c1
IC50 [1]: 6.7 µM
EMR [2]: 12.2

Cn1c[n+](CCCCCCCCCC[n+]2cn(C)c3ccccc32)c2ccccc21
IC50 [5]: 16 µM
EMR [6]: 77

CC[N+](CC)(CC)CCCCCCCCCC[n+]1c(C)cc(N)c2ccccc21.[I-].[I-]
IC50 [1]: 18 µM
EMR [2]: 17

Cc1cc(N)c2ccccc2[n+]1CCCCCCCCCC[n+]1c(C)cc(N)c2ccccc21.[Cl-].[Cl-] [DEQUALINIUM CHLORIDE]
EMR [11]: 1
IC50 [12]: 0.74 µM

Nc1c2c(nc3ccccc13)CCCC2 [TACRINE]
IC50 [13]: 30 µM
